# Assay results from different studies.
# Lines come from different studies, so protocols differ.
# Target: STE20/SPS1-related proline-alanine-rich protein kinase (STK39, Homo sapiens, UniProt Q9UEW8)
Compound,read-out,technique,concentration,remaining binding [%]
Cn1nc(C(F)(F)F)cc1-c1cnc(N2CCc3cc(S(=O)(=O)Nc4c(F)cc(Cl)cc4F)cc(N4CCCC4=O)c32)nc1,cell-free assay,competition with immobilised ligand,1 µM,91
C[C@H]1CCN(c2nccc(-c3cnn4ncccc34)n2)C1,binding,,1 µM,62
COc1cc(-c2cn(C3CCc4ccccc4N(CC(F)(F)F)C3=O)nn2)ccc1-n1ccc(C)n1 (stereo not drawn),cell-free assay,competition with immobilised ligand,1 µM,98
Cc1cnn2ncc(-c3ccnc(N(C)C)n3)c2c1,binding,,1 µM,100
C[C@@H](c1ccc(-n2cnc3c(N)ncnc32)cc1)N1CCc2nn(C)c(Cc3ccccc3)c2C1=O,binding,competition with immobilised ligand,0.1 µM,84
CN(CCCC(F)(F)F)c1nccc(-c2cnn3ncccc23)n1,binding,,1 µM,82
O=C(c1ccc(Nc2ncc(Cl)c(-c3cc4ccccc4s3)n2)cc1)N1CCC(N2CCCC2)CC1,binding,competition with immobilised ligand,1 µM,36
O=C(Nc1c[nH]nc1C(=O)NC1CCNCC1)c1cc(F)cc(F)c1,binding,competition with immobilised ligand,1 µM,67
COc1ncc2cc3ccccc3nc2c1C#N,cell-free assay,competition with immobilised ligand,5 µM,100
O=C(Nc1cccnn1)N1CCC(=Cc2cccc(Oc3ccc(C(F)(F)F)cn3)c2)CC1,cell-free assay,competition with immobilised ligand,1 µM,100
Nc1ncc2c(n1)-c1c([nH]c3ccc(C#CC4CC4)cc13)CCCC2,binding,competition with immobilised ligand,1 µM,53
F[C@@H]1CCN(c2nccc(-c3cnn4ncccc34)n2)C1,binding,,1 µM,57
C=CC(=O)N1CCC(C(=O)NCC(=O)N2CCN(c3nc(-c4cnc(N)nc4C(F)F)nc(N4CCOCC4)n3)CC2)CC1,binding,competition with immobilised ligand,1 µM,76
CS(=O)(=O)NCC[C@H](NC(=O)c1cncc2c1cnn2-c1ccc(F)cc1)c1ccnc(S(C)(=O)=O)c1,cell-free assay,competition with immobilised ligand,1 µM,80
O=C(c1ccc(Nc2ncc(Cl)c(-c3ccc(Cl)s3)n2)cc1)N1CCC(N2CCCC2)CC1,binding,competition with immobilised ligand,1 µM,48
CCCOc1ccc([C@@H]2[C@@H](C(=O)O)[C@H](c3ccc4c(c3)OCO4)CN2CC(=O)Nc2c(CC)cccc2CC)cc1,cell-free assay,competition with immobilised ligand,1 µM,78
COc1ccnn2ncc(-c3ccnc(N(C)C)n3)c12,binding,,1 µM,49
FC(F)(F)c1ccc2c(c1)nc(-c1cccnc1)n2C1CC1,cell-free assay,competition with immobilised ligand,1 µM,100
Cc1cnc(Nc2ccc(C(=O)N3CCC(N4CCCC4)CC3)cc2)nc1-c1cc2ccccc2s1,binding,competition with immobilised ligand,1 µM,53
COc1cnc(Nc2cccc(S(N)(=O)=O)c2)nc1N1CCN(c2ccccc2)CC1,binding,competition with immobilised ligand,1 µM,75
CN(c1nccc(-c2cnn3ncccc23)n1)C1CC1,binding,,1 µM,100
